ChEMBL document CHEMBL1137665, “Antistaphylococcal activity of CG400549, a new experimental FabI inhibitor, compared with that of other agents” (2007)

What was measured:
[1] = test system: Staphylococcus aureus; experiment: Antimicrobial activity against methicillin-resistant vancomycin-intermediate Staphylococcus aureus 555 after single-step resistance selection by agar dilution CLSI method; assay type: functional
How it was run: (§1)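 Single-step selection on drug-containing agar across 10 strains (2 MSSA, 8 MRSA, including VRSA and VISA). Colonies arising on confluent background growth were retested by CLSI agar dilution MIC. Resistance was defined as an MIC more than 4× the parent MIC.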

[2] = test system: Staphylococcus aureus; experiment: Antimicrobial activity against methicillin-resistant vancomycin-intermediate Staphylococcus aureus 504 after single-step resistance selection by agar dilution CLSI method; assay type: functional; how it was run: as §1
[3] = test system: Staphylococcus aureus; experiment: Antimicrobial activity against methicillin-susceptible Staphylococcus aureus 540 after single-step resistance selection by agar dilution CLSI method; assay type: functional; how it was run: as §1
[4] = test system: Staphylococcus aureus; experiment: Antimicrobial activity against methicillin-resistant Staphylococcus aureus 490 after single-step resistance selection by agar dilution CLSI method; assay type: functional; how it was run: as §1
[5] = test system: Staphylococcus aureus; experiment: Antimicrobial activity against methicillin-resistant Staphylococcus aureus 547 after 48 passages by multi-step resistance selection technique; assay type: functional
How it was run: (§2)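 Multistep selection by daily serial passage of each strain in subinhibitory drug concentrations for the stated number of passages. Mutant MIC was then determined. Identity of mutants and parents was confirmed by pulsed-field gel electrophoresis.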

[6] = test system: Staphylococcus aureus; experiment: Antimicrobial activity against methicillin-resistant Staphylococcus aureus by agar dilution CLSI method; assay type: functional
How it was run: (§3)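 CLSI agar dilution MIC against S. aureus clinical isolates. Calcium was added to the medium for daptomycin testing. Vancomycin plates were read after a full 24-h incubation.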

[7] = test system: Staphylococcus aureus; experiment: Antimicrobial activity against methicillin-resistant Staphylococcus aureus 525 after single-step resistance selection by agar dilution CLSI method; assay type: functional; how it was run: as §1
[8] = test system: Staphylococcus aureus; experiment: Antimicrobial activity against methicillin-susceptible Staphylococcus aureus 543 after 15 passages with Linezolid measured after 10 antibiotic-free subculture by multi-step resistance selection technique; assay type: functional
How it was run: (§4)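 Mutants from multistep daily serial passage in subinhibitory drug were then subcultured daily 10 times on antibiotic-free medium. MIC was redetermined after these subcultures to assess stability. Clone identity was checked by pulsed-field gel electrophoresis.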

[9] = test system: Staphylococcus aureus; experiment: Antimicrobial activity against methicillin and vancomycin-resistant Staphylococcus aureus 510 after single-step resistance selection by agar dilution CLSI method; assay type: functional; how it was run: as §1
[10] = test system: Staphylococcus aureus; experiment: Antimicrobial activity against methicillin-susceptible Staphylococcus aureus 540 after 36 passages by multi-step resistance selection technique; assay type: functional; how it was run: as §2
[11] = test system: Staphylococcus aureus; experiment: Antimicrobial activity against methicillin-resistant Staphylococcus aureus 481 after single-step resistance selection by agar dilution CLSI method; assay type: functional; how it was run: as §1
[12] = test system: Staphylococcus aureus; experiment: Antimicrobial activity against panton-valentine leukocidin-positive community-acquired methicillin-resistant Staphylococcus aureus 490 after 22 passages with Linezolid measured after 10 antibiotic-free subculture by multi-step resistance selection technique; assay type: functional
How it was run: (§5)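 Multistep-selected mutants (daily passage at subinhibitory drug levels) then subcultured 10 times daily on antibiotic-free medium; MIC redetermined afterwards and compared with the MIC recorded at the end of selection; clone identity to parent checked by pulsed-field gel electrophoresis.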

[13] = test system: Staphylococcus aureus; experiment: Antimicrobial activity against community-acquired vancomycin-intermediate Staphylococcus aureus 504 by agar dilution CLSI method; assay type: functional; how it was run: as §3
[14] = test system: Staphylococcus aureus; experiment: Antimicrobial activity against vancomycin-intermediate Staphylococcus aureus 504 after 22 passages by multi-step resistance selection technique; assay type: functional
How it was run: (§6)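 Multistep selection: S. aureus strains (MSSA and MRSA, including VISA and VRSA) were passaged serially once daily in subinhibitory concentrations of each antimicrobial. Mutant and parent identities were confirmed by pulsed-field gel electrophoresis at the end of the study. Mutant MIC stability was checked after 10 daily subcultures on antibiotic-free media.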

[15] = test system: Staphylococcus aureus; experiment: Antimicrobial activity against methicillin-susceptible Staphylococcus aureus 543 after single-step resistance selection by agar dilution CLSI method; assay type: functional; how it was run: as §1
[16] = test system: Staphylococcus aureus; experiment: Antimicrobial activity against methicillin-susceptible Staphylococcus aureus by agar dilution CLSI method; assay type: functional; how it was run: as §3
[17] = test system: Staphylococcus aureus; experiment: Antimicrobial activity against vancomycin-intermediate Staphylococcus aureus 504 after 22 passages with Linezolid measured after 10 times antibiotic-free subculture by multi-step resistance selection technique; assay type: functional; how it was run: as §5
[18] = test system: Staphylococcus aureus; experiment: Antimicrobial activity against methicillin-resistant Staphylococcus aureus 547 after single-step resistance selection by agar dilution CLSI method; assay type: functional; how it was run: as §1
[19] = test system: Staphylococcus aureus; experiment: Antimicrobial activity against vancomycin-resistant Staphylococcus aureus 510 Hershey after 50 passages by multi-step resistance selection technique; assay type: functional
How it was run: (§7)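 Multistep selection: 10 S. aureus strains (8 MRSA incl. two VRSA, two VISA; 2 MSSA) serially passaged daily at subinhibitory concentrations of each antimicrobial; MICs of mutants retested and compared with parent; clone identity versus parent confirmed by pulsed-field gel electrophoresis at study end.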

[20] = test system: Staphylococcus aureus; experiment: Antimicrobial activity against panton-valentine leukocidin-negative community-acquired methicillin-resistant Staphylococcus aureus 481 after 37 passages with Linezolid measured after 10 antibiotic-free subculture by multi-step resistance selection technique; assay type: functional; how it was run: as §4
[21] = test system: Staphylococcus aureus; experiment: Antimicrobial activity against vancomycin-resistant Staphylococcus aureus 509 Michigan after 28 passages by multi-step resistance selection technique; assay type: functional; how it was run: as §7
[22] = test system: Staphylococcus aureus; experiment: Antimicrobial activity against methicillin-susceptible Staphylococcus aureus 540 after 36 passages with Linezolid measured after 10 antibiotic-free subculture by multi-step resistance selection technique; assay type: functional; how it was run: as §4
[23] = test system: Staphylococcus aureus; experiment: Antimicrobial activity against vancomycin-resistant Staphylococcus aureus 509 Michigan after 28 passages with Linezolid measured after 10 antibiotic-free subculture by multi-step resistance selection technique; assay type: functional; how it was run: as §5
[24] = test system: Staphylococcus aureus; experiment: Antimicrobial activity against panton-valentine leukocidin-negative community-acquired methicillin-resistant Staphylococcus aureus 481 after 37 passages by multi-step resistance selection technique; assay type: functional; how it was run: as §2
[25] = test system: Staphylococcus aureus; experiment: Antimicrobial activity against methicillin-susceptible Staphylococcus aureus 543 after 15 passages by multi-step resistance selection technique; assay type: functional; how it was run: as §2
[26] = test system: Staphylococcus aureus; experiment: Antimicrobial activity against panton-valentine leukocidin-positive community-acquired methicillin-resistant Staphylococcus aureus 490 after 22 passages by multi-step resistance selection technique; assay type: functional; how it was run: as §7
[27] = test system: Staphylococcus aureus; experiment: Antimicrobial activity against methicillin-resistant Staphylococcus aureus 547 after 48 passages with Linezolid measured after 10 antibiotic-free subculture by multi-step resistance selection technique; assay type: functional; how it was run: as §4
[28] = test system: Staphylococcus aureus; experiment: Antimicrobial activity against methicillin and vancomycin-resistant Staphylococcus aureus 509 after single-step resistance selection by agar dilution CLSI method; assay type: functional; how it was run: as §1
[29] = test system: Staphylococcus aureus; experiment: Antimicrobial activity against vancomycin-resistant Staphylococcus aureus 510 Hershey after 14 passages with CG400549 measured after 10 antibiotic-free subculture by multi-step resistance selection technique; assay type: functional; how it was run: as §5
[30] = test system: Staphylococcus aureus; experiment: Antimicrobial activity against vancomycin-resistant Staphylococcus aureus 509 Michigan by agar dilution CLSI method; assay type: functional
How it was run: (§8)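 Agar dilution MIC per CLSI methodology; calcium supplemented for daptomycin testing; vancomycin plates read after a full 24-h incubation.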

[31] = test system: Staphylococcus aureus; experiment: Antimicrobial activity against vancomycin-intermediate Staphylococcus aureus 504 after 50 passages by multi-step resistance selection technique; assay type: functional; how it was run: as §6
[32] = test system: Staphylococcus aureus; experiment: Antimicrobial activity against vancomycin-intermediate Staphylococcus aureus 555 Hershey after 14 passages with CG400549 measured after 10 antibiotic-free subculture by multi-step resistance selection technique; assay type: functional; how it was run: as §5
[33] = test system: Staphylococcus aureus; experiment: microbe, parasite or virus in culture; settings: 543
[34] = test system: Staphylococcus aureus; experiment: Antimicrobial activity against vancomycin-resistant Staphylococcus aureus 509 Michigan after 14 passages with CG400549 measured after 10 antibiotic-free subculture by multi-step resistance selection technique; assay type: functional; how it was run: as §5
[35] = test system: Staphylococcus aureus; experiment: Antimicrobial activity against vancomycin-intermediate Staphylococcus aureus 555 Hershey after 50 passages by multi-step resistance selection technique; assay type: functional; how it was run: as §7
[36] = test system: Staphylococcus aureus; experiment: Antimicrobial activity against methicillin-susceptible Staphylococcus aureus 540 after 50 passages by multi-step resistance selection technique
[37] = test system: Staphylococcus aureus; experiment: Antimicrobial activity against vancomycin-resistant Staphylococcus aureus 509 Michigan after 20 passages with daptomycin measured after 10 antibiotic-free subculture by multi-step resistance selection technique; assay type: functional; how it was run: as §5
[38] = test system: Staphylococcus aureus; experiment: Antimicrobial activity against vancomycin-intermediate Staphylococcus aureus 555 Hershey by agar dilution CLSI method; assay type: functional; how it was run: as §8
[39] = test system: Staphylococcus aureus; experiment: microbe, parasite or virus in culture; settings: 525
[40] = test system: Staphylococcus aureus; experiment: microbe, parasite or virus in culture; settings: 547
[41] = test system: Staphylococcus aureus; experiment: Antimicrobial activity against panton-valentine leukocidin-positive community-acquired methicillin-resistant Staphylococcus aureus 490 after 50 passages by multi-step resistance selection technique
[42] = test system: Staphylococcus aureus; experiment: Antimicrobial activity against vancomycin-resistant Staphylococcus aureus 510 Hershey by agar dilution CLSI method; assay type: functional; how it was run: as §8
[43] = test system: Staphylococcus aureus; experiment: microbe, parasite or virus in culture; settings: 481

CC(=O)NC[C@H]1CN(c2ccc(N3CCOCC3)c(F)c2)C(=O)O1 [LINEZOLID]
32 µg/mL: MIC [5] | MIC [8] | MIC [10] | MIC [12] | MIC [20] | MIC [23] | MIC [24] | MIC [25] | MIC [26] | MIC [27]
0.5 µg/mL: MIC [1] | MIC [2] | MIC [3] | MIC [4] | MIC [7] | MIC [9] | MIC [11] | MIC [15] | MIC [18] | MIC [28]
16 µg/mL: MIC [19] | MIC [21] | MIC [22]
1 µg/mL: MIC50 [6] | MIC [13] | MIC50 [16]
2 µg/mL: MIC90 [6] | MIC90 [16]
8 µg/mL: MIC [14] | MIC [17]

CN[C@H](CC(C)C)C(=O)N[C@H]1C(=O)N[C@@H](CC(N)=O)C(=O)N[C@H]2C(=O)N[C@H]3C(=O)N[C@H](C(=O)N[C@H](C(=O)O)c4cc(O)cc(O)c4-c4cc3ccc4O)[C@H](O)c3ccc(c(Cl)c3)Oc3cc2cc(c3O[C@@H]2O[C@H](CO)[C@@H](O)[C@H](O)[C@H]2O[C@H]2C[C@](C)(N)[C@H](O)[C@H](C)O2)Oc2ccc(cc2Cl)[C@H]1O [VANCOMYCIN]
16 µg/mL: MIC [29] | MIC [34]
> 64 µg/mL: MIC [30] | MIC [23]
2 µg/mL: MIC90 [6] | MIC90 [16]
1 µg/mL: MIC50 [6] | MIC50 [16]
64 µg/mL: MIC [42]
8 µg/mL: MIC [31] | MIC [32] | MIC [33] | MIC [35] | MIC [36] | MIC [13] | MIC [38] | MIC [17] | MIC [39] | MIC [40] | MIC [41] | MIC [43]
32 µg/mL: MIC [37]
